Here are results for six molecules from PMC3227417 (Cancer prevention research (Philadelphia, Pa.), 2009).

Where two headings read alike, the source gives them in different places.

Data set [1] concerns human HT-29 colon tumor xenograft. The data set is described as follows: HT-29 colon tumor xenograft, treatment of established tumors. The class given is in vivo, mice. The conditions noted are these: for median number of days to reach a tumor weight of 2,000 mg: control 42.8 days; for median number of days to reach a tumor weight of 3,000 mg: control 52.2 days.
In data set [2] the target is T1, purified ovine COX-2 (Ovis aries, UniProt P79208).
T1 sequence (P79208 17-603): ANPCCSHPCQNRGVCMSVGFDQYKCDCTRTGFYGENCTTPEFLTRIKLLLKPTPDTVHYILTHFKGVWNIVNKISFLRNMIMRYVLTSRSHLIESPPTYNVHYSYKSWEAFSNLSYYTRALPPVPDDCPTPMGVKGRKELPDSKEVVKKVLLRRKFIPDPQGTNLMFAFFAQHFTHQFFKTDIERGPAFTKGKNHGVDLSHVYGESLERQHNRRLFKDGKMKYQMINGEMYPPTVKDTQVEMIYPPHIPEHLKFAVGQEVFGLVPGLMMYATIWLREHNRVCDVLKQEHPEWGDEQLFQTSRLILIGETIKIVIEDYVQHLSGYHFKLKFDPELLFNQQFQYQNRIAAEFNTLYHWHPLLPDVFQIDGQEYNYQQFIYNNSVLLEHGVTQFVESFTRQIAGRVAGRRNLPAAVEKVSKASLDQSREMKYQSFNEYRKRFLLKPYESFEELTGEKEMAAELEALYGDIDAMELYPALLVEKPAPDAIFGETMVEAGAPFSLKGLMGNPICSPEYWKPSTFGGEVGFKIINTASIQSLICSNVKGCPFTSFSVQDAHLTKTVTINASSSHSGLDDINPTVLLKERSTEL
The data set is described as follows: COX-2 colorimetric enzyme assay with purified isozyme. Type of data set: biochemical.

For data set [3], the system named is HT-29 colon tumor cells. Kind of data set: Growth assay. Type of data set: cell-based, human. The conditions noted are these: for continuous treatment required to reach maximum potency of growth inhibition: HT-29 time course. The method in brief:
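HT-29 cells were grown in RPMI 1640 with 5% FBS at 37°C under 5% CO2, using only cultures with >95% viability. Cells were seeded at 5,000/well, left 16 h, then treated continuously for 72 h at 37°C. Viable cell number was read as ATP luminescence (CellTiterGlo). A time course experiment used the same read-out. Mean, SE shown.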

Data set [4] has as its target T2, purified ovine COX-1 (Ovis aries, UniProt P05979).
T2 sequence (P05979 25-600): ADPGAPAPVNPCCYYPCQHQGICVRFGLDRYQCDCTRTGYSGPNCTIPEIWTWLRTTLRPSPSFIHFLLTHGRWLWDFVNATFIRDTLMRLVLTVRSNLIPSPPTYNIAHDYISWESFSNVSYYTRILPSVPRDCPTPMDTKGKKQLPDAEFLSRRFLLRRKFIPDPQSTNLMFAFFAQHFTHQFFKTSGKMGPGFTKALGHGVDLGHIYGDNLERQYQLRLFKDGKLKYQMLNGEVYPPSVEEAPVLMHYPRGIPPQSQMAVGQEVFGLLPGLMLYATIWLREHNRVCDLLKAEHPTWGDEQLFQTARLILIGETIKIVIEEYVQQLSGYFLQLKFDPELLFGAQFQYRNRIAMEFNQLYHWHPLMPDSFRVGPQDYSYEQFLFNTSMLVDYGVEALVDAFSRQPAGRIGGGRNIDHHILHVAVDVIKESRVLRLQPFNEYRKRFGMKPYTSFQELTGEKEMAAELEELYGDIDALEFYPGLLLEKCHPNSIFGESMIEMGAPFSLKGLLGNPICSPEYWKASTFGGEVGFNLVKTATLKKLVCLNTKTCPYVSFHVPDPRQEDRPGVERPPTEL
Kind of data set: COX-1 colorimetric enzyme assay with purified isozyme. The class given is biochemical.

Data set [5] concerns HT-29 colon tumor cells. Kind of data set: TUNEL apoptosis assay. The class given is cell-based, human. The conditions noted are these: 24 hours, vehicle 2.3%. The gist of the method:
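HT-29 cells were seeded at 2 × 10^6 per 10 cm dish and grown 48 h. Medium was then replaced with test compound or vehicle for 24 h. Cells were fixed in 4% formalin on ice for 15 min. Strand breaks were labelled with BrdUrd, detected with anti-BrdUrd Alexa Fluor 488, and nuclei stained with propidium iodide. TUNEL-positive percentage was read by flow cytometry (≥10,000 events). Mean ± SE.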

Data set [6] relates to HT-29 colon tumor cells. Kind of data set: Proliferation assay. The class given is cell-based, human. The conditions noted are these: read-out: IC50 to inhibit DNA synthesis (3H-thymidine incorporation); HT-29, 72 h of treatment. A general note: Dividing cells build labelled thymidine or BrdU into new DNA.
Data set [7] deals with human HT-29 colon tumor xenograft. The data set is described as follows: HT-29 colon tumor xenograft, treatment from day of tumor implantation. Type of data set: in vivo.
Data set [8] relates to caspases 3 and 7 activity in HT-29 colon tumor cells. The data set is described as follows: Caspase-Glo 3/7 apoptosis assay. Type of data set: cell-based, human. The conditions noted are these: HT-29, 25 µmol/L. The method in brief:
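HT-29 cells were seeded at 10,000/well and grown 18–24 h before treatment. Treatment lasted 2–8 h: time course at 25 µmol/L, and dose-response at 5 h exposure. Caspase 3/7 activity was read as luminescence from substrate cleavage (Caspase-Glo 3/7).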

A short description of data set [9]: Pharmacokinetic study, plasma levels after single gastric gavage. Type of data set: in vivo, mice. The conditions noted are these: for plasma level: mice, ± SD.
The test system of data set [10] is NCr-nu/nu mice. Type of data set: in vivo.
The mark [11] stands for this setting: 250 mg/kg twice daily gastric gavage, 55 days.
Setting [12] is: read-out: COX-2 IC50, purified COX-2 isozyme, arachidonic acid, 25°C, 5 min.
Where [13] appears, read: read-out: COX-1 IC50, purified COX-1 isozyme, arachidonic acid, 25°C, 5 min.
The mark [14] stands for this setting: purified COX-2 isozyme, arachidonic acid, 25°C, 5 min.
The mark [15] stands for this setting: purified COX-1 isozyme, arachidonic acid, 25°C, 5 min.

Regarding `CCc1c2c(nc3ccc(OC(=O)N4CCC(N5CCCCC5)CC4)cc13)-c1cc3c(c(=O)n1C2)COC(=O)[C@]3(O)CC.Cl` [Camptosar, irinotecan HCl], in data set [1], the “median number of days to reach a tumor weight of 2,000 mg” value is listed as 48.2 days and the “median number of days to reach a tumor weight of 3,000 mg” value stood at 58.7 days.

For `CS(=O)(=O)c1ccc(C2=C(c3ccccc3)C(=O)OC2)cc1` [Rofecoxib], the IC50 in data set [2] amounted to 2.7 µM.

Turning to `CSc1ccc(/C=C2/C(C)=C(CC(=O)O)c3cc(F)ccc32)cc1` [SS, sulindac sulfide], in [3], the “continuous treatment required to reach maximum potency of growth inhibition” value was ~ 2 days. The molecule further showed an IC50 in data set [4] of 1.8 µM. For the same molecule, the “percentage of apoptotic cells (TUNEL)” value in data set [5] (HT-29, 100 µmol/L) turned out to be 7.1%; in data set [5] (HT-29, 200 µmol/L), 49.9%.

Take `CSc1ccc(/C=C2/C(C)=C(CC(=O)NCCN(C)C)c3cc(F)ccc32)cc1` [SSA]: the “median number of days to reach a tumor weight of 2,000 mg” value in data set [1] is reported as 40.8 days. Further, in data set [1], the “median number of days to reach a tumor weight of 3,000 mg” value is 53.2 days. The IC50 in data set [6] is 1.2 µM; in [2] (setting [12]), 164 µM; in data set [4] (setting [13]), over 300 µM. In addition, the “mean body weight loss averaged over the duration of treatment” value in [7] (setting [11]) is on record as 1.1%. For the same molecule, the “mean body weight loss on any given day” value in data set [7] (setting [11]) is listed as at most 6%. For the same molecule, the mean tumor weight in data set [7] (day 55, 250 mg/kg twice daily, control 2,534 mg) was 1,141 mg. Also, the “increase in potency compared with SS (growth inhibition)” value in data set [3] (HT-29 cell line) is recorded as about 40 fold. Besides, the “continuous treatment required to reach maximum potency of growth inhibition” value in data set [3] was ~ 2 days. Further, the “optimum treatment time for caspase induction” value in data set [8] is on record as ~ 4 hours. This molecule also returned a plasma half-life in [9] (mouse, in vivo, po, 200 mg/kg) of 9.9 h. The tolerated dosage entry in data set [10] (mouse, in vivo) is “up to 300 mg/kg”. Besides, the “percentage of apoptotic cells (TUNEL)” value in data set [5] (HT-29, 10 µmol/L) is listed as 3.6%; in data set [5] (HT-29, 25 µmol/L) it was 10.2%; in data set [5] (HT-29, 50 µmol/L), 91.8%.

Take `CC1=C(CC(=O)O)c2cc(F)ccc2/C1=C\c1ccc(S(C)(=O)=O)cc1` [Sulindac sulfone, sulindac sulfone]: the IC50 in [2] and in data set [4] was over 300 µM in each case. Also, in data set [2] (setting [14]), the “COX-2 IC50” value is “lack both COX-1 and COX-2 inhibitory activity”. The “COX-1 IC50” value in data set [4] (setting [15]) was “lack both COX-1 and COX-2 inhibitory activity”.

Take `CC1=C(CC(=O)O)c2cc(F)ccc2/C1=C\c1ccc([S+](C)[O-])cc1` (stereo not drawn) [Sulindac sulfoxide, sulindac]: the IC50 in [6] is 222 µM; in [2] (setting [12]), over 300 µM; in [4] (setting [13]), over 300 µM. Besides, the “COX-2 IC50” value in data set [2] (setting [14]) was “lack both COX-1 and COX-2 inhibitory activity”. The “COX-1 IC50” value in data set [4] (setting [15]) was “lack both COX-1 and COX-2 inhibitory activity”. The plasma level was 50 ± 40 nM in [9] (1 h post gastric gavage of SSA (200 mg/kg)); 60 ± 10 nM in data set [9] (2 h post gastric gavage of SSA (200 mg/kg)); 50 ± 10 nM in data set [9] (4 h post gastric gavage of SSA (200 mg/kg)); 50 ± 14 nM in data set [9] (8 h post gastric gavage of SSA (200 mg/kg)); “BLD” in data set [9] (16 h post gastric gavage of SSA (200 mg/kg)); “BLD” in [9] (24 h post gastric gavage of SSA (200 mg/kg)). Moreover, the tolerated dosage in [10] (mice, once daily gastric gavage, 20 days of treatment) is on record as at most 50 mg/kg.
